Reference: ChEMBL document CHEMBL1125646, “Potential antipsychotic agents. 9. Synthesis and stereoselective dopamine D-2 receptor blockade of a potent class of substituted (R)-N-[(1-benzyl-2-pyrrolidinyl)methyl]benzamides. Relations to other side chain congeners” (J Med Chem, 1991)

How the values were obtained:
D(2) dopamine receptor [1] = biological target: T1, D(2) dopamine receptor (Rattus norvegicus, UniProt P61169); assay: Inhibition of [3H]spiperone binding to rat striatal dopamine receptor D2 was determined in vitro
T1 sequence (P61169 whole entry): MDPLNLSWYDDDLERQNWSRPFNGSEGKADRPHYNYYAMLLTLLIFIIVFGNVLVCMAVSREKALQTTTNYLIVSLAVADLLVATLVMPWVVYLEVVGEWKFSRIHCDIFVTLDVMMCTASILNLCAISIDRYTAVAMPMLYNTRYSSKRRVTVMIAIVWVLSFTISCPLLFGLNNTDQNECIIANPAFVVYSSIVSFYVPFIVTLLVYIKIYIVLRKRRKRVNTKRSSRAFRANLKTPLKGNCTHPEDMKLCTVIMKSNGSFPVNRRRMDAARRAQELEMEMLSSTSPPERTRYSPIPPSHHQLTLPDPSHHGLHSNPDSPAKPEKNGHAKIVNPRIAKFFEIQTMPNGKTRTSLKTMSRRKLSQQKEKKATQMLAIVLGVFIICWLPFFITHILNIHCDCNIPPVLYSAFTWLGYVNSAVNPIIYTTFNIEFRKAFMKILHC
How it was run: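 Rat striatal membranes in 0.05 M Tris-HCl pH 7.6 with 0.1% ascorbic acid and salts, at 5 mg wet weight/mL. Incubated with [3H]spiperone at 37 °C for 10 min. Nonspecific binding defined with 1 μM (+)-butaclamol. Bound ligand separated by glass-fibre filtration and counted by liquid scintillation. IC50 by log-logit regression.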

Rattus norvegicus [2] = assay: Block of apomorphine-induced response measured as hyperactivity injected ip 60 min prior to apomorphine hydrochloride(1 mg/kg, sc); format: functional
How it was run: (§1)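 Male Sprague-Dawley rats (270–325 g). Compounds in saline or acetic acid/water given ip (5 ml/kg) 60 min before apomorphine HCl 1 mg/kg sc into neck. […] At least six dose levels, 6–8 rats each. ED50 by regression with Fieller's theorem 95% confidence limits.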

D(2) dopamine receptor [3] = biological target: T1, D(2) dopamine receptor; assay: Inhibition of [3H]raclopride binding to rat striatal dopamine receptor D2
How it was run: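 Rat striatal membranes were homogenised in 0.05 M Tris-HCl pH 7.6, washed by centrifugation, then resuspended with 0.1% ascorbic acid and salts at 5 mg original wet weight/mL. Nonspecific binding was set with 1 μM (+)-butaclamol. Filtration on glass-fibre filters, scintillation counting. Ki by nonlinear regression (LIGAND), Cheng–Prusoff, all experiments pooled.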

Rattus norvegicus [4] = species: Rattus norvegicus; assay: The catalepsy was measured in rat by using bar test; format: functional
How it was run: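 Horizontal bar 7 cm high, 1.5 cm diameter. Rat forepaws placed over it at 20, 40, 60, 90, 120 and 240 min after ip dosing. Descent latency timed, 60 s cutoff. Cataleptic = mean over 15 s from the three longest latencies. Saline controls included.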

Rattus norvegicus [5] = assay: Block of apomorphine-induced response measured as hypothermia injected ip 30 min prior to apomorphine hydrochloride(1 mg/kg, sc); format: functional
How it was run: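 Male Sprague-Dawley rats (200–250 g) housed at 21 ± 0.5 °C, groups of n = 6, given saline or compound ip 30 min before apomorphine HCl 1 mg/kg sc. Rectal core temperature taken before dosing, before apomorphine and 15 min after it. Changes are percent of control mean.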

Rattus norvegicus [6] = assay: Block of apomorphine-induced response measured as stereotypies injected ip 60 min prior to apomorphine hydrochloride(1 mg/kg, sc); format: functional; how it was run: as §1
[7] = Rattus norvegicus, read-out: ED50

SMILES: COc1cc(Br)cc(C(=O)NC[C@@H]2CCCN2Cc2ccc(F)cc2)c1OC
- IC50 (D(2) dopamine receptor [1]): 126 nM

SMILES: COc1cccc(C(=O)NC2CCN(Cc3ccccc3)CC2)c1OC
- IC50 (D(2) dopamine receptor [1]): 6.3 nM

SMILES: COc1cc(Br)c(OC)c(C(=O)NC[C@H]2CCCN2Cc2ccccc2)c1OC
- IC50 (D(2) dopamine receptor [1]): 1860 nM

SMILES: CCN1CCC[C@H]1CNC(=O)c1c(OC)c(Cl)cc(Cl)c1OC
- IC50 (D(2) dopamine receptor [1]): > 10000 nM

SMILES: CCc1cc(Cl)c(OC)c(C(=O)NC[C@H]2CCCN2Cc2ccc(F)cc2)c1O
- IC50 (D(2) dopamine receptor [1]): 29 nM

SMILES: COc1cc(Br)c(O)c(C(=O)NC2CCN(Cc3ccccc3)CC2)c1OC
- IC50 (D(2) dopamine receptor [1]): 0.36 nM

SMILES: COc1c(Cl)cc(Cl)c(OC)c1C(=O)NC1CCN(Cc2ccccc2)CC1
- IC50 (D(2) dopamine receptor [1]): 3450 nM

SMILES: CCc1cc(Cl)c(OC)c(C(=O)NC2CCN(Cc3ccccc3)CC2)c1O
- IC50 (D(2) dopamine receptor [1]): 9.4 nM

SMILES: COc1c(Cl)cc(Cl)c(O)c1C(=O)NC[C@H]1CCCN1Cc1ccc(F)cc1
- IC50 (D(2) dopamine receptor [1]): 21 nM

SMILES: COc1ccc(Br)c(O)c1C(=O)NC1CCN(Cc2ccccc2)CC1
- IC50 (D(2) dopamine receptor [1]): 41 nM

SMILES: COc1cc(Br)c(OC)c(C(=O)NC[C@H]2CCCN2Cc2ccc(F)cc2)c1O
- IC50 (D(2) dopamine receptor [1]): 124 nM

SMILES: COc1ccc(Br)c(O)c1C(=O)NC[C@H]1CCCN1Cc1ccc(F)cc1
- ED50 (Rattus norvegicus [2]; [7]): 2 µmol/kg
- Ki (D(2) dopamine receptor [3]): 0.43 nM
- ED50 (Rattus norvegicus [4]): 27 µmol/kg
- IC50 (D(2) dopamine receptor [1]): 28 nM
- ED50 (Rattus norvegicus [5]): 1.7 µmol/kg
- ED50 (Rattus norvegicus [6]; [7]): 13.2 µmol/kg

SMILES: COc1cccc(C(=O)NC[C@H]2CCCN2Cc2ccccc2)c1OC
- IC50 (D(2) dopamine receptor [1]): 21 nM

SMILES: COc1cc(Br)cc(C(=O)NC[C@H]2CCCN2Cc2ccccc2)c1OC
- ED50 (Rattus norvegicus [2]; [7]): 1.2 µmol/kg
- Ki (D(2) dopamine receptor [3]): 0.024 nM
- IC50 (D(2) dopamine receptor [1]): 1.4 nM
- ED50 (Rattus norvegicus [6]; [7]): 1.4 µmol/kg

SMILES: COc1cc(Br)cc(C(=O)NC[C@H]2CCCN2Cc2ccc(F)cc2)c1OC
- IC50 (D(2) dopamine receptor [1]): 0.65 nM

SMILES: COc1ccc(Br)c(O)c1C(=O)NC[C@H]1CCCN1Cc1ccccc1
- ED50 (Rattus norvegicus [2]): 5.6 µM/kg
- Ki (D(2) dopamine receptor [3]): 0.8 nM
- IC50 (D(2) dopamine receptor [1]): 18 nM
- ED50 (Rattus norvegicus [6]): 18.6 µM/kg

SMILES: COc1c(Cl)cc(Cl)c(OC)c1C(=O)NC[C@H]1CCCN1Cc1ccc(F)cc1
- IC50 (D(2) dopamine receptor [1]): 2380 nM

SMILES: CCN1CCC[C@H]1CNC(=O)c1c(OC)ccc(Br)c1O
- ED50 (Rattus norvegicus [4]): 1 µmol/kg
- ED50 (Rattus norvegicus [5]): 0.6 µmol/kg

SMILES: CCN1CCC[C@H]1CNC(=O)c1cc(Br)cc(OC)c1OC
- Ki (D(2) dopamine receptor [3]): 0.018 nM
- ED50 (Rattus norvegicus [4]): 0.39 µmol/kg
- ED50 (Rattus norvegicus [5]): 0.005 µmol/kg

SMILES: CCN1CCC[C@H]1CNC(=O)c1cccc(OC)c1OC
- IC50 (D(2) dopamine receptor [1]): 52 nM

SMILES: COc1c(Cl)cc(Cl)c(O)c1C(=O)NC1CCN(Cc2ccccc2)CC1
- IC50 (D(2) dopamine receptor [1]): 5.4 nM

SMILES: COc1cc(Br)c(OC)c(C(=O)NC[C@H]2CCCN2Cc2ccc(F)cc2)c1OC
- IC50 (D(2) dopamine receptor [1]): 2210 nM

SMILES: COc1cc(Br)c(O)c(C(=O)NC[C@H]2CCCN2Cc2ccc(F)cc2)c1OC
- ED50 (Rattus norvegicus [2]; [7]): 1.5 µmol/kg
- Ki (D(2) dopamine receptor [3]): 0.19 nM
- ED50 (Rattus norvegicus [4]): 13 µmol/kg
- ED50 (Rattus norvegicus [5]): 1.3 µmol/kg
- ED50 (Rattus norvegicus [6]; [7]): 2.4 µmol/kg

SMILES: CCN1CCC[C@H]1CNC(=O)c1c(O)c(Br)cc(OC)c1OC
- ED50 (Rattus norvegicus [4]): 0.13 µmol/kg

SMILES: COc1ccc(Br)c(O)c1C(=O)NCC1CCCN1Cc1ccccc1 (racemic)
- IC50 (D(2) dopamine receptor [1]): 36 nM

SMILES: COc1ccc(Br)c(O)c1C(=O)NCC1CCCN1Cc1ccccc1 (single isomer, unassigned)
- ED50 (Rattus norvegicus [2]): >80 µM/kg
- IC50 (D(2) dopamine receptor [1]): 2680 nM
- ED50 (Rattus norvegicus [6]): >80 µM/kg

SMILES: CCN1CCC[C@H]1CNC(=O)c1c(O)c(Cl)cc(Cl)c1OC [RACLOPRIDE]
- ED50 (Rattus norvegicus [4]): 10 µmol/kg
